# Screens (PubChem BioAssay)
# NTR1 ag: agonists of human neurotensin receptor NTR1; P30989; NTR1-U2OS beta-arrestin-GFP spot imaging, agonist mode; activation, % at 20 µM; actives 0.17% (n = 330,000); AID 493036;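 active = activation at or above 40% of the spot to cytoplasm intensity ratio, with at least 20 cells analyzed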;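 note: 0% = DMSO without peptide and 100% = 100 nM NTR1 peptide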
# Target sequence (P30989 whole entry, looked up): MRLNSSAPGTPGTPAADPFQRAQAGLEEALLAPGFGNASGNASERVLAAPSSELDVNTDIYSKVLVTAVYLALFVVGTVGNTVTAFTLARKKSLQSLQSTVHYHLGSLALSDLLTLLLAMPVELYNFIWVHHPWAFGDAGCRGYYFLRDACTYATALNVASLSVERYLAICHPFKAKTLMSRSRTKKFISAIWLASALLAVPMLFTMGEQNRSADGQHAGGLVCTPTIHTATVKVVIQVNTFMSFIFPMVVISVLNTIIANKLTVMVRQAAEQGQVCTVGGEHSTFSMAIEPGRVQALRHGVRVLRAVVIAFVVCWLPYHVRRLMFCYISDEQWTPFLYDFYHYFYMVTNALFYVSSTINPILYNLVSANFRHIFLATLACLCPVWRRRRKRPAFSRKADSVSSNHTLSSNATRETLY
# T cell HTS: modulates CD8 T cell binding to vesicles; 2C CD8+ T cell-vesicle binding, flow cytometry; hits give low values; response (vesicle binding), % at 7 µM; actives 0.068% (n = 330,000);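 active = response, share of CD8 T cells binding vesicles, and their 90th percentile fluorescence all below set limits, cut at about 80% in these data, passing the limit was not always enough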;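 note: values below 100% mean blocked vesicle binding to the CD8+ T cells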
#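 Read-out – percent CD8+ FL2 mean versus row control · System – murine 2C transgenic CD8+ T lymphocytes · Times – 1.5 h cell–vesicle binding at 37 °C, then 20 min icy labelling · Control set – naked vesicles low, QL9 vesicles with vehicle high · Detection – cytometric PE anti-B7-1 and Alexa647 anti-CD8 signals after 1% paraformaldehyde fixation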
# Arr AP2 block: human beta-arrestin and AP2 interaction inhibition. FITC-arrestin peptide / GST-AP2 beads, flow cytometry; AP2 beta2 appendage carries R879A mutation. inhibition, % at 10 µM. actives 0.31% (n = 340,000). AID 504490;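 active = inhibition above a set limit, near 3 SD of compounds lacking own fluorescence, cut at about 54% in these data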;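 note: plate controls were DMSO wells for no effect and 5 µM unlabelled arrestin peptide for full effect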
#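 Material – GST-tagged AP2 beta2-adaptin appendage (R879A) on 4 µm glutathione beads · Probe or stimulus – fluorescein-tagged arrestin peptide at 50 nM final · Timing – 12 min plus 1 h, RT · Detection – bead flow cytometry, FITC channel · Read-out basis – inhibition as reduced fluorescein signal on beads, percent · Medium – PBS plus Tween 20 (0.05%) and BSA (0.1%)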
# V-ATPase pHluor: alters yeast V-ATPase proton transport. S. cerevisiae, pHLuorin cytosolic pH fluorescence. AID 504577. actives 0.37% (n = 350,000). response, % at 10 µM; in the data active = response mostly above about 7.3%, no sharp cut-off; inactive = mostly below about 5.4%; note: actives read high
# MIN6 prolif-1: MIN6 beta-cell proliferation induction; MIN6 cells proliferation, ATPlite luminescence, 48 h; cells starved in 0.2% serum; 100% = growth in 10% serum; proliferation, % at 10 µM; actives 0.29% (n = 330,000);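 active = compounds whose signal lies at least 3.5 SD above the mean of all wells on their plate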;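 note: 0% = DMSO-treated cells in low-serum medium and 100% = 10% serum control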
# XiGFP reactiv: reactivates the inactive X chromosome in mouse fibroblasts. XiGFP mouse fibroblasts, % GFP-positive cells imaging, 3 d; cells co-treated with 5-aza-dC sensitizer; scaled so ellipticine positive control = 100%. activation, % at 7.58 µM. actives 0.055% (n = 360,000). AID 743238;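 active = mean normalized replicate activation at least 10% and every replicate at or above 10%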;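 note: 0% = median of on-plate neutral control wells and 100% = ellipticine 6 µM median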
#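 material = 68-5-11 XiGFP fibroblast line | medium = DMEM plus 5-aza-dC sensitizer | schedule = 3 days compound exposure | benchmarks = positive control ellipticine, 6 µM final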
# MIN6 prolif-2: confirmation of inducers of beta-cell replication in MIN6 cells. shares compounds with MIN6 prolif-1. 920 tested, under 10 active. MIN6 beta-cell proliferation, ATPlite luminescence, 48 h; cells kept in 0.2% serum; scaled between 0.2% and 10% serum. proliferation increase, % at 50 µM;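 active = proliferation increase above 40% at any of the four tested concentrations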
# * hit, by the source's call; i = inactive; x = not tested or not shown. This is a sample that favours compounds with a hit; in the whole collection about 0.89% have one here.
SMILES,NTR1 ag,T cell HTS,Arr AP2 block,V-ATPase pHluor,MIN6 prolif-1,XiGFP reactiv,MIN6 prolif-2
COc1cc(C(=O)Nc2nc3ccc(S(C)(=O)=O)cc3s2)cc(OC)c1C,4.9,485.4,-1.1,-0.3,0.4,0.5,x
O=C(NC1CC2CCCC(C1)N2C(=O)NCc1ccccc1)C1CC1 (centres undefined),-2.0,434.5,19.9,5.6,1.8,x,x
Brc1ccccc1-c1nnc2sc(-c3ccc4c(c3)OCCO4)nn12,1.5,385.5,-0.3,3.6,-1.7,x,x
CO/N=C(/c1nonc1N)N1CCN(c2ccc([N+](=O)[O-])cc2)CC1,3.3,167.6,23.9,-1.0,10.8*,x,2.4
Cc1ccc(S(=O)(=O)NCC(=O)NC2CC2)cc1,0.5,418.0,-6.9,-4.0,10.9*,-0.1,-0.3
COc1ccc2nc(C)c3cc(C)oc3c2c1,0.3,558.1,-3.0,-3.3,-0.5,x,x
Cn1c(=O)[nH]c(=O)c2c1nc1n2CCCN1CCc1ccccc1,1.1,148.8,17.9,-7.9,7.2*,x,2.7
C[C@H]1CN([C@@H](C)CO)C(=O)c2cc(-c3cccc(F)c3)cnc2O[C@H]1CN(C)C(=O)C1CC1,x,x,x,x,x,-1.2,x
CCN(CC)CCCC1(CN)OCCc2ccccc21 (centres undefined),0.0,353.0,1.6,-4.3,8.4*,x,0.2
COc1ccc(OC)c(/C=N/NC(=O)CSc2cc(C)nc3c(OC)cccc23)c1,1.6,191.3,35.3,1.8,10.2*,0.0,-1.1
CC1CCCCC1NC(=O)Cn1c(CN2CCCCC2)nc2ccccc2c1=O (centres undefined),3.2,486.9,-7.1,-5.4,-0.6,x,x
COc1cc(OC)cc(-c2nc(-c3cccs3)no2)c1,2.6,284.3,-3.2,0.2,7.7*,0.0,0.7
CC(C)CNC(=O)COC(=O)CCC(=O)c1ccc(F)cc1,-1.4,426.2,6.6,-0.4,-3.9,x,x
Nc1nc(N)nc(-c2cc(F)ccc2O)n1,-0.3,510.4,10.4,-2.8,13.5*,-0.3,-0.6
CNCCCOc1cccc(OC(C)C)c1,4.8,203.4,-2.0,-3.9,6.3*,x,-1.0
C[C@@H]1CN([C@H](C)CO)C(=O)Cc2cc(NC(=O)Cc3cn(C)c4ccccc34)ccc2O[C@@H]1CN(C)S(=O)(=O)c1ccc(Cl)cc1,x,x,x,x,x,0.2,x
Cc1cccc(S(=O)(=O)N[C@@H]2CC[C@@H](CCNC(=O)CCN3CCCCC3)O[C@H]2CO)c1,x,x,x,x,x,-0.7,x
C#CCOC(=O)c1ccc(-n2cncn2)nc1,-0.7,x,16.0,-1.1,5.9*,x,-0.7
C/C=C/c1ccc2c(c1)O[C@H](CN(C)C(=O)C1CCC1)[C@H](C)CN([C@@H](C)CO)S2(=O)=O,x,x,x,x,x,-0.8,x
COCCCNC(=S)NCCCNc1nc2cc3c(cc2cc1C#N)OCO3,0.9,485.3,4.5,-0.4,5.8*,x,3.8
C/C=C/c1ccc2c(c1)[C@H]1[C@H](CCN1S(=O)(=O)c1ccccc1C)[C@@H](CO)N2,x,x,x,x,x,0.1,x
CCn1c(CNC(=O)c2ccccc2OC)nnc1SCC(=O)c1ccc(F)cc1,-0.5,189.1,-1.4,-0.1,5.8*,0.0,2.0
CCc1cc(C(=O)NNC(=O)CCN2CCN(c3ccccc3)CC2)sc1C,-1.1,473.2,18.3,2.0,12.9*,0.1,-3.4
Cc1csc(SCC(=O)NC2CCCCC2)n1,-1.9,278.4,5.1,-0.7,-0.7,x,x
COc1ccc(S(=O)(=O)N(C)C[C@H]2Oc3ccc(NC(=O)C4CC4)cc3CC(=O)N([C@@H](C)CO)C[C@H]2C)cc1,x,x,x,x,x,0.1,x
SMILES,NTR1 ag,T cell HTS,Arr AP2 block,V-ATPase pHluor,MIN6 prolif-1,XiGFP reactiv,MIN6 prolif-2
CC(=O)Nc1c(C(=O)C2CC2)oc2ccccc12,0.7,617.4,-21.1,-5.8,0.2,x,x
CC(C)CCNC(=O)CN1N=C(c2ccc(Cl)cc2)CCC1=O,-2.2,161.3,6.9,1.2,7.3*,0.0,-2.0
COc1ccccc1N(CC(=O)NC(C)C)S(=O)(=O)c1cccs1,0.3,273.8,0.3,3.1,8.3*,-0.1,1.2
N#Cc1ccc(OCC(=O)NCC2COc3ccccc3O2)cc1 (centres undefined),-1.9,360.6,24.4,1.4,11.3*,0.2,-0.8
COc1ccc(CCNC(=O)CCN2C(=O)c3cccc4cccc(c34)C2=O)cc1OC,0.4,289.5,10.0,-2.6,7.9*,0.0,0.4
CCCCC(=O)Nc1ccc(C)c(S(=O)(=O)N2CCCCCC2)c1,-0.7,547.1,7.8,-0.9,-2.5,0.1,x
C[C@@H]1CCCCO[C@@H](CN(C)S(=O)(=O)c2cccs2)[C@H](C)CN([C@H](C)CO)C(=O)c2cc(NC(=O)CCC(F)(F)F)ccc2O1,x,x,x,x,x,-0.1,x
CC1Cc2nc(SCC(=O)OCc3ccccc3)n(C)c(=O)c2S1 (centres undefined),1.4,182.8,-6.5,-3.6,15.4*,0.1,-2.6
Cc1coc2cc3oc(=O)cc(C)c3cc12,4.0,265.5,9.3,-4.7,7.3*,0.1,3.6
C[C@H](CO)N1C[C@H](C)[C@@H](CN(C)Cc2cccnc2)Oc2ncc(C3=CCCC3)cc2C1=O,x,x,x,x,x,0.4,x
O=C(Nc1ccc(S(=O)(=O)O)cc1)c1ccc2c(c1)S(=O)(=O)c1ccccc1C2=O,-5.5,778.3,2.0,-0.2,13.6*,0.5,-1.1
CCN1CCCC1CNC(=O)c1csc2c1CCCC2 (centres undefined),-0.6,514.3,32.2,-4.1,6.4*,x,-3.6
Cc1ccc(C)c(N(C(=O)c2ccco2)C(C(=O)NC2CCCC2)c2ccco2)c1 (centres undefined),-0.1,191.8,18.1,-1.5,5.7*,0.0,-5.8
Cc1nnc2ccc(-c3ccc(NC(=O)c4ccc(Cl)nc4)cc3)nn12,0.7,279.9,x,x,8.5*,x,-0.6
COc1ccc(-c2oc3cc(OC(C)=O)cc(OC(C)=O)c3c(=O)c2OC)cc1,x,x,-1.1,-1.4,x,0.0,x
O=C(NCC(=O)N(Cc1ccc(F)cc1)C(C(=O)NC1CCCC1)c1ccco1)c1ccco1 (centres undefined),-0.4,163.5,-3.0,0.2,7.1*,x,-2.3
CCOc1ccc(-c2nc(-c3cccnc3)no2)cc1OCC,6.7,258.2,10.2,-5.1,9.7*,x,-0.7
CN(C)CC(=O)N[C@@H]1CC[C@@H](CCNC(=O)C2CC2)O[C@@H]1CO,x,x,x,x,x,-0.1,x
Cc1ccccc1C(=O)OCC(=O)NCC1COc2ccccc2O1 (centres undefined),0.8,x,-3.2,7.3,11.9*,-0.1,-4.8
N=c1c(-c2nc3ccccc3[nH]2)cc(C(=O)c2ccco2)nn1-c1ccccc1,5.7,251.0,-8.8,-3.4,-5.9,0.1,x
CC(C)CC1=NC(C(F)(F)F)(C(F)(F)F)c2c(n(CC(C)C)c(=O)[nH]c2=O)N1,1.0,162.6,30.5,-0.5,6.6*,0.2,-0.2
